Results from ChEMBL document CHEMBL1926509, “Discovery of pyrazolo[1,5-a]pyridines as p110α-selective PI3 kinase inhibitors” (Bioorg Med Chem, 2012).

How the values were obtained:
[1] = biological target: Phosphatidylinositol 4,5-bisphosphate 3-kinase catalytic subunit alpha isoform (Homo sapiens, UniProt P42336); assay: Inhibition of recombinant PI3K p110alpha using L-alpha-phosphatidylinositol as substrate and [gamma33P]ATP after 60 mins by thin layer chromatographic technique
In short: (§1)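 In-house recombinant class Ia PI3K isoform (0.1 µg) with L-α-phosphatidylinositol substrate in lipid kinase buffer (Tris–HCl pH 7.4, NaCl, EDTA), 1% DMSO final. Started with ATP mix (5 mM MgCl₂, 100 µM ATP plus [γ-³³P]ATP), 1 h at room temperature, stopped with 1 M HCl. Lipids extracted in two steps, separated by TLC, read by phosphorimager. Nine inhibitor concentrations; IC50 averaged over two experiments.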

[2] = biological target: Phosphatidylinositol 4,5-bisphosphate 3-kinase catalytic subunit beta isoform (Homo sapiens, UniProt P42338); assay: Inhibition of recombinant PI3K p110beta using L-alpha-phosphatidylinositol as substrate and [gamma33P]ATP after 60 mins by thin layer chromatographic technique; in short: as §1
[3] = biological target: T1, Phosphatidylinositol 4,5-bisphosphate 3-kinase catalytic subunit delta isoform (Homo sapiens, UniProt O00329); assay: Inhibition of recombinant PI3K p110delta using L-alpha-phosphatidylinositol as substrate and [gamma33P]ATP after 60 mins by thin layer chromatographic technique; in short: as §1
T1 sequence (O00329 whole entry): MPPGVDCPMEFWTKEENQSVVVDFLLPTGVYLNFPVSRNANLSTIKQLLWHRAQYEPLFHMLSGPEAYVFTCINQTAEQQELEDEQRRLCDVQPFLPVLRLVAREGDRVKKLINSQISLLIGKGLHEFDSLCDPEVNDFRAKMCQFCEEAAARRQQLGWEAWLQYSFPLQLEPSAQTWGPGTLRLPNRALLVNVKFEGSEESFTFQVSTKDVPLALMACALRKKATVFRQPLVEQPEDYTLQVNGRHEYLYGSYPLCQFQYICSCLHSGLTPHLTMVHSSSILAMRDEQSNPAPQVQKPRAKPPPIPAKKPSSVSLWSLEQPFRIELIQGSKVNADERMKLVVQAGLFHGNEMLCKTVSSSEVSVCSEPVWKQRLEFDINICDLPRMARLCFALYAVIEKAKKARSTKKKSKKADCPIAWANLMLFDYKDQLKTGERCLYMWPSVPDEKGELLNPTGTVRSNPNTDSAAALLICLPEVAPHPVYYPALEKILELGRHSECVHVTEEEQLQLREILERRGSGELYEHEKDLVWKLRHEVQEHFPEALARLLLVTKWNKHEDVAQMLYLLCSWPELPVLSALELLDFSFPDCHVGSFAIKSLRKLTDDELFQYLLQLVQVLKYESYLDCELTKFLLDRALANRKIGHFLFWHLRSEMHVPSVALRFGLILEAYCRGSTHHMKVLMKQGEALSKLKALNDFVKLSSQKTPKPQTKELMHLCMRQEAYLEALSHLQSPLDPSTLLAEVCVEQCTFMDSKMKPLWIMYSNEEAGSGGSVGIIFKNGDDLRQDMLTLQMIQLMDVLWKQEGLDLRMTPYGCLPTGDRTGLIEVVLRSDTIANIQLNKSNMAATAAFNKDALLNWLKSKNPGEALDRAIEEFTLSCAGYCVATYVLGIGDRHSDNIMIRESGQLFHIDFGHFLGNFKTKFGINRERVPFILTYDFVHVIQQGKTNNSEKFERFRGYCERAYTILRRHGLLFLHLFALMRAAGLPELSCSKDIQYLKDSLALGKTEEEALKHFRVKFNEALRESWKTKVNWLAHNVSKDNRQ

[4] = Cytotoxicity against human NZB5 cells expressing wild type p110alpha assessed as inhibition of [3H]thymidine incorporation after 5 days; assay type: functional, cell-based
In short: (§2)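 Early-passage lab-derived lines in α-MEM with insulin, transferrin, selenite and 5% FBS. Seeded at 1000 cells/well; drug added in 10-fold steps up to 20 µM. Incubated five days under 5% O₂/5% CO₂/90% N₂, with ³H-thymidine (0.04 µCi/well) over the last 6 h. Duplicates per dose; least-squares exponential fit; IC50 is the concentration giving 50% less incorporation.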

[5] = Cytotoxicity against human NZOV9 cells expressing p110alpha Y1021C mutant assessed as inhibition of [3H]thymidine incorporation after 5 days; assay type: functional, cell-based; in short: as §2
[6] = Selectivity ratio of IC50 for PI3K p110beta to IC50 for PI3K p110alpha
[7] = Selectivity ratio of IC50 for PI3K p110delta to IC50 for PI3K p110alpha

Sequence of Phosphatidylinositol 4,5-bisphosphate 3-kinase catalytic subunit beta isoform (P42338 whole entry, canonical isoform): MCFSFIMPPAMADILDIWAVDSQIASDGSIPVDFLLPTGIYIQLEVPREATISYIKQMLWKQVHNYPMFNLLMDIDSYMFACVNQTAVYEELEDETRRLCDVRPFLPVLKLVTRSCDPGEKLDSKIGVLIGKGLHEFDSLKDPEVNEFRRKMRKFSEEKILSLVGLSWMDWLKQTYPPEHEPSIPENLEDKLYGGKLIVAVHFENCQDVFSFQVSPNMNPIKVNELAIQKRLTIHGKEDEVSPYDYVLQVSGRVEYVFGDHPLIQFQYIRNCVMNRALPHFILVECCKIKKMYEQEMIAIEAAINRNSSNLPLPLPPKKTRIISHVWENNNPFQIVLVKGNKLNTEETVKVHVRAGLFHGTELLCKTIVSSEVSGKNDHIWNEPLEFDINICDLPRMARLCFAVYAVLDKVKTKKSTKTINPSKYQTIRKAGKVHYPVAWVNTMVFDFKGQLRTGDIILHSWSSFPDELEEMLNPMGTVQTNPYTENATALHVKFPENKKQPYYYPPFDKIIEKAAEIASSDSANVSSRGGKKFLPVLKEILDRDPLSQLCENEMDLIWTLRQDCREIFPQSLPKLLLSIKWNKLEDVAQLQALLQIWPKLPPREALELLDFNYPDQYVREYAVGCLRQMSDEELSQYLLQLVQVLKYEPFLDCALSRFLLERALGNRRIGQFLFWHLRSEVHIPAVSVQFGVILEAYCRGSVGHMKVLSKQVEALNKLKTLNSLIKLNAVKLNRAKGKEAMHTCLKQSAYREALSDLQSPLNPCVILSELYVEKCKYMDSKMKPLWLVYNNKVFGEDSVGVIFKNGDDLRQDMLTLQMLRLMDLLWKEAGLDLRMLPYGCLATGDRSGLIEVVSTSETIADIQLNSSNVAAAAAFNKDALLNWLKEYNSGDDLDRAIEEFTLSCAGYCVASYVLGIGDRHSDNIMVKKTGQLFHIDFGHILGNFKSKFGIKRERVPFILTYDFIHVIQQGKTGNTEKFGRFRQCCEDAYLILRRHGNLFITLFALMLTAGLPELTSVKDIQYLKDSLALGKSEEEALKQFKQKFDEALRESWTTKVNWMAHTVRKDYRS
Sequence of Phosphatidylinositol 4,5-bisphosphate 3-kinase catalytic subunit alpha isoform (P42336 whole entry, canonical isoform): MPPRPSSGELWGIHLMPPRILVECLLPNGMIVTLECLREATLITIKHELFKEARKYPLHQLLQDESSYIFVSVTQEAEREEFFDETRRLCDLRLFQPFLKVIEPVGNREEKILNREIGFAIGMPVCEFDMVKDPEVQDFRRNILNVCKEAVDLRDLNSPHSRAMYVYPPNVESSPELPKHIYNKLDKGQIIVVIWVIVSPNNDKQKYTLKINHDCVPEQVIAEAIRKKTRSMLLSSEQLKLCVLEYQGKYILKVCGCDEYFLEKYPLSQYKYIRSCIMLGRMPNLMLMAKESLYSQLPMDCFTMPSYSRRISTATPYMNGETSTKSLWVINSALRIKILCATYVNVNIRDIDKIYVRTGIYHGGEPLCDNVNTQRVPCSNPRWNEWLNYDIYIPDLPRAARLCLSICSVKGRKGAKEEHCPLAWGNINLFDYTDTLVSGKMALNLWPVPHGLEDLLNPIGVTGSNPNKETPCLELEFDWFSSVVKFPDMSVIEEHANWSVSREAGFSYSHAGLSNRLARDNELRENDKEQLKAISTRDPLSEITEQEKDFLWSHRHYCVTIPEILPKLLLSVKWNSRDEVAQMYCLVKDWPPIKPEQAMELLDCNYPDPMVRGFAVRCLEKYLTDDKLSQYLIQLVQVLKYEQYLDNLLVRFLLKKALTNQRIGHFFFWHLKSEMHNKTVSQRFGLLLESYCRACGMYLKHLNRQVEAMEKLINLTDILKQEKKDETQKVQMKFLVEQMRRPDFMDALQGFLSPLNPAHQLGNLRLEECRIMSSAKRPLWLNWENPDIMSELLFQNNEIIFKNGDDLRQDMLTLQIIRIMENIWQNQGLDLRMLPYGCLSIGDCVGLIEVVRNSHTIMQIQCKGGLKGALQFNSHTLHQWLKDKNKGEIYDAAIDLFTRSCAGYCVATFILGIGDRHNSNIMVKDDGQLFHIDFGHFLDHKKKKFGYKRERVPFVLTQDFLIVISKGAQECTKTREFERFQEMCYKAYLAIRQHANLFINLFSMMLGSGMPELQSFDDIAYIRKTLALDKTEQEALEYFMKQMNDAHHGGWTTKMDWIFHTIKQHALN

| IC50 [1] [nM] | IC50 [2] [nM] | IC50 [3] [nM] | Ratio IC50 [6] | Ratio IC50 [7] | SMILES | IC50 [4] [nM] | IC50 [5] [nM] |
| --- | --- | --- | --- | --- | --- | --- | --- |
| > 1000 | > 1000 | > 1000 |  |  | Cc1ccc([N+](=O)[O-])cc1S(=O)(=O)N(C)/N=C/c1cnn2ccc(-c3ccccc3)cc12 | 10000 | 10000 |
| 530 | > 1000 | > 1000 |  |  | Cc1ccc([N+](=O)[O-])cc1S(=O)(=O)N(C)/N=C/c1cnn2ccc(C(N)=O)cc12 | 600 | 10000 |
| 39 | > 1000 | 310 |  |  | CCC/C(=N\NS(=O)(=O)c1cc([N+](=O)[O-])ccc1C)c1cnn2ccc(C#N)cc12 | 370 | 640 |
| > 1000 | > 1000 | > 1000 |  |  | Cc1ccc([N+](=O)[O-])cc1S(=O)(=O)N(C)/N=C/c1cnn2cccc(C)c12 | 18000 | > 20000 |
| > 1000 | > 1000 | > 1000 |  |  | Cc1ccc([N+](=O)[O-])cc1S(=O)(=O)N(C)/N=C/c1cnn2cccc(Br)c12 | > 20000 | 6500 |
| 130 | > 1000 | > 1000 |  |  | C=Cc1ccn2ncc(/C=N/N(C)S(=O)(=O)c3cc([N+](=O)[O-])ccc3C)c2c1 | 990 | 580 |
| 16 | 370 | 170 |  |  | Cc1ccc([N+](=O)[O-])cc1S(=O)(=O)N(C)/N=C/c1cnn2ccc(I)cc12 | 40 | 50 |
| 10 | > 1000 | 440 |  |  | CC/C(=N\NS(=O)(=O)c1cc([N+](=O)[O-])ccc1C)c1cnn2ccc(C#N)cc12 | 88 | 360 |
| 1100 | > 1000 | > 1000 |  |  | Cc1ccc([N+](=O)[O-])cc1S(=O)(=O)N(C)/N=C/c1cnn2ccc(C3CC3)cc12 | 740 | 670 |
| 610 | > 1000 | > 1000 |  |  | CCC/C(=N\N(C)S(=O)(=O)c1cc([N+](=O)[O-])ccc1C)c1cnn2ccc(C#N)cc12 | 680 | 2300 |
| 13 | 620 | 580 |  |  | Cc1ccc([N+](=O)[O-])cc1S(=O)(=O)N/N=C/c1cnn2ccc(C#N)cc12 | 2600 | 4900 |
| > 1000 | > 1000 | > 1000 |  |  | CNC(=O)c1ccn2ncc(/C=N/N(C)S(=O)(=O)c3cc([N+](=O)[O-])ccc3C)c2c1 | 10000 | 10000 |
| 3.8 | 230 | 150 |  |  | Cc1ccc([N+](=O)[O-])cc1S(=O)(=O)N(C)/N=C/c1cnn2ccc(Br)cc12 | 310 | 50 |
| > 1000 | > 1000 | > 1000 |  |  | Cc1ccc([N+](=O)[O-])cc1S(=O)(=O)N(C)/N=C/c1cnn2ccc(C(=O)N(C)C)cc12 | 10000 | 10000 |
| 340 | > 1000 | > 1000 |  |  | Cc1ccc([N+](=O)[O-])cc1S(=O)(=O)N(C)/N=C/c1cnn2ccc(O)cc12 | > 20000 | > 20000 |
| 2.9 | 390 | 90 |  |  | Cc1ccc([N+](=O)[O-])cc1S(=O)(=O)N(C)/N=C/c1cnn2ccc(Cl)cc12 |  | 550 |

| IC50 [1] [nM] | IC50 [2] [nM] | IC50 [3] [nM] | Ratio IC50 [6] | Ratio IC50 [7] | SMILES | IC50 [4] [nM] | IC50 [5] [nM] |
| --- | --- | --- | --- | --- | --- | --- | --- |
| 1600 | > 1000 | > 1000 |  |  | Cc1ccc([N+](=O)[O-])cc1S(=O)(=O)N(C)/N=C/c1cnn2c(C)cccc12 | 6000 | 1200 |
| 390 | > 1000 | > 1000 |  |  | CC/C(=N\N(C)S(=O)(=O)c1cc([N+](=O)[O-])ccc1C)c1cnn2ccc(C#N)cc12 | 410 | 3700 |
| 910 | > 1000 | > 1000 |  |  | CC(=O)Oc1ccn2ncc(/C=N/N(C)S(=O)(=O)c3cc([N+](=O)[O-])ccc3C)c2c1 | 8200 | 8900 |
| 960 | > 10000 | 3400 | 60 | 40 | Cc1ccc([N+](=O)[O-])cc1S(=O)(=O)N(C)/N=C/c1cnn2ccccc12 | 470 | 660 |
| > 1000 | > 1000 | > 1000 |  |  | Cc1ccc([N+](=O)[O-])cc1S(=O)(=O)N(C)/N=C/c1cnn2cc(Br)ccc12 | > 20000 | 4500 |
| 1200 | > 1000 | > 1000 |  |  | C/C(=N\N(C)S(=O)(=O)c1cc([N+](=O)[O-])ccc1C)c1cnn2ccc(Br)cc12 | > 20000 | > 20000 |
| 30 | 480 | 220 |  |  | C/C(=N\NS(=O)(=O)c1cc([N+](=O)[O-])ccc1C)c1cnn2ccc(Br)cc12 | 420 | 350 |
| 80 | 600 | 510 |  |  | C/C(=N\N(C)S(=O)(=O)c1cc([N+](=O)[O-])ccc1C)c1cnn2ccc(C#N)cc12 | 4400 | 7500 |
| > 1000 | > 1000 | > 1000 |  |  | CCc1ccn2ncc(/C=N/N(C)S(=O)(=O)c3cc([N+](=O)[O-])ccc3C)c2c1 | 410 | 560 |
| > 1000 | > 1000 | > 1000 |  |  | Cc1ccc2c(/C=N/N(C)S(=O)(=O)c3cc([N+](=O)[O-])ccc3C)cnn2c1 | 10000 | 8000 |
| 150 | > 1000 | > 1000 |  |  | Cc1ccc([N+](=O)[O-])cc1S(=O)(=O)N(C)/N=C/c1cnn2ccc(C(F)(F)F)cc12 | 70 | 90 |
| 110 | > 1000 | 700 |  |  | Cc1ccn2ncc(/C=N/N(C)S(=O)(=O)c3cc([N+](=O)[O-])ccc3C)c2c1 | 50 | 70 |
| 45 | 1800 | 2500 |  |  | Cc1ccc([N+](=O)[O-])cc1S(=O)(=O)N(C)/N=C/c1cnn2cc(F)c(C#N)cc12 |  |  |
| 2.4 | 30 | 41 |  |  | C#Cc1ccn2ncc(/C=N/N(C)S(=O)(=O)c3cc([N+](=O)[O-])ccc3C)c2c1 | 160 | 110 |
| 7 | 410 | 900 |  |  | C/C(=N\NS(=O)(=O)c1cc([N+](=O)[O-])ccc1C)c1cnn2ccc(C#N)cc12 | 1100 | 2100 |
| 360 | > 1000 | 690 |  |  | COC(=O)c1ccn2ncc(/C=N/N(C)S(=O)(=O)c3cc([N+](=O)[O-])ccc3C)c2c1 | 1800 | 1500 |

| SMILES | IC50 [1] [nM] | IC50 [2] [nM] | IC50 [3] [nM] | Ratio IC50 [6] | Ratio IC50 [7] | IC50 [4] [nM] | IC50 [5] [nM] |
| --- | --- | --- | --- | --- | --- | --- | --- |
| COc1ccn2ncc(/C=N/N(C)S(=O)(=O)c3cc([N+](=O)[O-])ccc3C)c2c1 | 190 | > 1000 | > 1000 |  |  | 940 | 520 |
